Source: paper PMC3515069 (Toxicology, 2012)
“Also recorded” adds a separate entry of the source. Where two headings read alike, the source gives them in different places.

Key:
AhR [1] = details: ref Medjakovic and Jungbauer, 2008; cited from earlier work
AhR [2] = molecular target: T1, AhR (Homo sapiens, UniProt P35869); assay: AhR antagonist luciferase assay; assay type: cell-based; details: human HG2L6.1c3 cells, 10 μM with 10 nM TCDD
T1 sequence (P35869 11-848): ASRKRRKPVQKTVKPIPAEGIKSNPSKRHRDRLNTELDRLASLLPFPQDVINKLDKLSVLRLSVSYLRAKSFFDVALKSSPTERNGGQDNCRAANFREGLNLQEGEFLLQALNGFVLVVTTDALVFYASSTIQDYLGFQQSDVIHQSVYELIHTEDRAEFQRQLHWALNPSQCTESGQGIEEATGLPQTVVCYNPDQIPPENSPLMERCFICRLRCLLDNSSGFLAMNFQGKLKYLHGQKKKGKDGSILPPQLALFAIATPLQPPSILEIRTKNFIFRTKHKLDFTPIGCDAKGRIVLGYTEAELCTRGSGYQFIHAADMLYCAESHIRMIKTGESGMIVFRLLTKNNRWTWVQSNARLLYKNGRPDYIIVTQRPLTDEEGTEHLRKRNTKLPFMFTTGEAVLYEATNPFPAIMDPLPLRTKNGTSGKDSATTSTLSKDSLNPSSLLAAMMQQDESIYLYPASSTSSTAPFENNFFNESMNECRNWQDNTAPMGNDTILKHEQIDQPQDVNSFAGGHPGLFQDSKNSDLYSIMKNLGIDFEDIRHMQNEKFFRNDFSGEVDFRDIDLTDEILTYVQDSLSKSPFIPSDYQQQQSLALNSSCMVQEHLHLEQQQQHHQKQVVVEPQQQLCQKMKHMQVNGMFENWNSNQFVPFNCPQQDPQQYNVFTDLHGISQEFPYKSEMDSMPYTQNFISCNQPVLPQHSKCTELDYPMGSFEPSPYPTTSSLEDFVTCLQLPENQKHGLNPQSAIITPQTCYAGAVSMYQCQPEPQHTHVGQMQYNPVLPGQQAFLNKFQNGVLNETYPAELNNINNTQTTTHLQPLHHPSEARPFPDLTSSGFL

AhR [3] = molecular target: T2, AhR (Rattus norvegicus, UniProt P41738); assay type: cell-based; details: rat H4IIE cells; for antagonistic effect (in words): 10 μM Chr-13 or 1 μM Chr-19 with TCDD, qRT-PCR
T2 sequence (P41738 10-853): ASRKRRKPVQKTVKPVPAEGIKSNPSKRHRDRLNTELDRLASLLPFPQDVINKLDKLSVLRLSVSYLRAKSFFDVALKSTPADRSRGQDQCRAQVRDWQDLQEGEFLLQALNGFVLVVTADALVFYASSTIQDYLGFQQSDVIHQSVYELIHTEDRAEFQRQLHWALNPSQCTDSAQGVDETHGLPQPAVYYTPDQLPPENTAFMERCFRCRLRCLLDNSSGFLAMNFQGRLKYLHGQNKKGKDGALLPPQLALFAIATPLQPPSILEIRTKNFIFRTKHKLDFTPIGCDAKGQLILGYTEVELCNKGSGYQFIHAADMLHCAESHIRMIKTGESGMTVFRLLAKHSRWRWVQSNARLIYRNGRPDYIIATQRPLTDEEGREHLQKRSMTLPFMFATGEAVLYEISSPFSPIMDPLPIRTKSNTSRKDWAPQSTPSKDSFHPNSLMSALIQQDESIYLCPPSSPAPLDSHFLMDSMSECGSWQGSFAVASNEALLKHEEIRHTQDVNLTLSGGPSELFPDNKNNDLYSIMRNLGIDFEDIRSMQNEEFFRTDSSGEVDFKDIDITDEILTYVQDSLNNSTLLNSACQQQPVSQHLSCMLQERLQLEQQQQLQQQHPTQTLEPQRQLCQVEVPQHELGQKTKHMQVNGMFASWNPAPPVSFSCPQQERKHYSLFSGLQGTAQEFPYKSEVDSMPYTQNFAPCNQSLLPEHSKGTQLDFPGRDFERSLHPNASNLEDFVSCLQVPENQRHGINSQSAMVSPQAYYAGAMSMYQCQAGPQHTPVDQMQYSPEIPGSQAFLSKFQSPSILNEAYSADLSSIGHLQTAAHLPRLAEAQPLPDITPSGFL

AhR [4] = molecular target: T2, AhR; assay: CYP1A1 mRNA induction by qRT-PCR, rat H4IIE cells; details: for concentration inducing ~20% of the maximal response of 10 nM TCDD: rat H4IIE cells, CYP1A1 mRNA
AhR [5] = molecular target: T1, AhR; assay: CYP1A1 mRNA induction by qRT-PCR, human MCF-7 cells; details: for concentration inducing ~20% of the maximal response of 10 nM TCDD: concentrations up to 100 μM
AhR [6] = molecular target: T1, AhR; assay type: cell-based; details: human MCF-7 cells; for antagonistic effect (in words): 100 μM Chr-13 or 10 μM Chr-19 with TCDD
AhR [7] = molecular target: AhR (Mus musculus, UniProt P30561); assay: AhR agonist luciferase induction, mouse H1L6.1c2 cells; assay type: cell-based; details: 10 μM; for AhR-dependent luciferase induction, normalised to maximal TCDD response: 24 hours, 1 nM TCDD = 100%; for AhR agonist activity (in words): luciferase
AhR (Mus musculus, UniProt P30561), sequence (P30561 10-805 limits assumed): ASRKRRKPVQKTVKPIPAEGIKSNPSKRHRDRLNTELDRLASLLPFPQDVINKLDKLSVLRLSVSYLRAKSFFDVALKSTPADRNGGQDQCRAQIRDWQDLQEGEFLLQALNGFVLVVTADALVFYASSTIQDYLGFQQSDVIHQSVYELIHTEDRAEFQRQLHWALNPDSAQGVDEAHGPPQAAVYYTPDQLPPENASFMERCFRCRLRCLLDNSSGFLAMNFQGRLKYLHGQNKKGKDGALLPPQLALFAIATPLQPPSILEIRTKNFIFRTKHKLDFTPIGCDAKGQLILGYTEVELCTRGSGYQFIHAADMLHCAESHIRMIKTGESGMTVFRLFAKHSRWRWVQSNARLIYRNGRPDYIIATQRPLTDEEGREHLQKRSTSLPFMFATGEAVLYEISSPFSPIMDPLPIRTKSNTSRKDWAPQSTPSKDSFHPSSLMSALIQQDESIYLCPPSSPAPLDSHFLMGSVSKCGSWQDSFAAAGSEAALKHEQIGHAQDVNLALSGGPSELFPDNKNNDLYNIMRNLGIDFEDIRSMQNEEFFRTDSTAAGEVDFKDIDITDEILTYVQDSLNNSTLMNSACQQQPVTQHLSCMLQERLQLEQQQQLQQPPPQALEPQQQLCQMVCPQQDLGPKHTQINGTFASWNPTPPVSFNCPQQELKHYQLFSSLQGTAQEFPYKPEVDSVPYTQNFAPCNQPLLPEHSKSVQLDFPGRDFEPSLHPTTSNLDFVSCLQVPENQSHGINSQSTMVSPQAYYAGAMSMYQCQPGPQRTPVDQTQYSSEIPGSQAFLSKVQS
AhR (Mus musculus, UniProt P30561), sequence (P11499 whole entry partner): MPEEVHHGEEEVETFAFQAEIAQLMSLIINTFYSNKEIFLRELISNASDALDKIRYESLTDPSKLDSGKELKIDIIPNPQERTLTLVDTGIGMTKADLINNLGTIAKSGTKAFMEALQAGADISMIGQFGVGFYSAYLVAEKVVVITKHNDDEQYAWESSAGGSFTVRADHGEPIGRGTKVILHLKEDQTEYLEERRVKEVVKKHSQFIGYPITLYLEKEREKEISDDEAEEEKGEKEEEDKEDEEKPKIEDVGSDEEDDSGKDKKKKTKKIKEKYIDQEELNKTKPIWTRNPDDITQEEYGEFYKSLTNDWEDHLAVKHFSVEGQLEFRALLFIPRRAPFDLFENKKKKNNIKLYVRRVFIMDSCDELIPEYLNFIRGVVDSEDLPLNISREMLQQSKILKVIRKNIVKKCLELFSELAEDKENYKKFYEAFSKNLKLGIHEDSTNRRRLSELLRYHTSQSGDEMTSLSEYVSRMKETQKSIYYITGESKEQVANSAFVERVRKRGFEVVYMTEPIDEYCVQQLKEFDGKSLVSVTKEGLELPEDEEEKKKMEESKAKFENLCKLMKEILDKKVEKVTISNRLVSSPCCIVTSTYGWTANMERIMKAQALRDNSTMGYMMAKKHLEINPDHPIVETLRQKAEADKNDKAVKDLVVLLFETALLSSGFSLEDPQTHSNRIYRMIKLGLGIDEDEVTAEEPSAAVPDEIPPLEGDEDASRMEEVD
AhR (Mus musculus, UniProt P30561), sequence (O08915 whole entry partner): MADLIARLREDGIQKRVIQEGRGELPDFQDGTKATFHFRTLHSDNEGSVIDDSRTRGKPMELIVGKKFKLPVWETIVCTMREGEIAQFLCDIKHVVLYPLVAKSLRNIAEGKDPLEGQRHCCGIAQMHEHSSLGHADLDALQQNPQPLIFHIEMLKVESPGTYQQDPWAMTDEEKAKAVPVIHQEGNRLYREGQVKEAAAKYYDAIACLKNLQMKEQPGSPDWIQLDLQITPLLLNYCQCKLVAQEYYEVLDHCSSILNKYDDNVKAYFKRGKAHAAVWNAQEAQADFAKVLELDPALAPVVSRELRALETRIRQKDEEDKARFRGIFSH
Summary of the method: (§1)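 Mouse H1L6.1c2 (from Hepa1c1c7) and human HG2L6.1c3 (from HepG2) hepatoma lines stably carry firefly luciferase under four DREs upstream of the MMTV promoter. Cells were exposed for 24 h at 37°C to test compound (10 mM DMSO stock) in 0.1% DMSO, TCDD (mouse 1 nM, human 10 nM) or vehicle. Cells were PBS-washed and lysed, and luminescence was read. DMSO background was subtracted and values normalised to TCDD = 100%. S.D., n = 3.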

AhR [8] = molecular target: T1, AhR
AhR [9] = molecular target: T2, AhR
AhR [10] = molecular target: T1, AhR; assay: AhR agonist luciferase induction, human HG2L6.1c3 cells; assay type: cell-based; details: 10 μM
Summary of the method: as §1

AhR [11] = molecular target: T2, AhR; details: rat H4IIE cells; ref Van der Heiden et al., 2007; cited from earlier work
AhR [12] = molecular target: T1, AhR; details: human cells; ref Van der Heiden et al., 2007; cited from earlier work
AhR [13] = details: ref Ciolino and Yeh, 1999; cited from earlier work
AhR [14] = molecular target: T1, AhR; details: MCF-7 cells, EROD analysis; ref Ciolino et al. (1999); cited from earlier work

For `COc1ccc(-c2coc3cc(O)cc(O)c3c2=O)cc1` [Biochanin A], the “less potent than TCDD” value (AhR [1]) is given as 100 fold.
In the case of `Nc1oc2ccccc2c(=O)c1-c1ccc(Cl)cc1` [Chr-4], the “AhR antagonist activity (in words)” value (AhR [2]) is reported as “antagonised”.
For `COc1ccc2c(=O)c(-c3ccc(Cl)cc3)c(N)oc2c1` [Chr-13, 2-amino-3-(4′-chlorophenyl)-7-methoxychromen-4-one], the “background induction, % of the maximal induction” value (AhR [3]; 10 μM Chr-13 added to TCDD C/R curve) was ~ 25%, the “antagonistic effect (in words)” value (AhR [3]) was “no antagonistic effects” and the EC50 (AhR [4]) was 41.5 µM. The “concentration inducing ~20% of the maximal response of 10 nM TCDD” value (AhR [4]) was 10 µM, the “AhR antagonist activity (in words)” value (AhR [2]) was “antagonised; also recorded: strong antagonist” and the “EC50 (95% Confidence interval)” value (AhR [5]; human MCF-7 cells, CYP1A1 mRNA, 4 hours, assuming maximal response is reached) was “could not be obtained; also recorded: No agonistic effect”. The “concentration inducing ~20% of the maximal response of 10 nM TCDD” value (AhR [5]; human MCF-7 cells, CYP1A1 mRNA) was “no response was detected”, the “reduction of the potency of TCDD” value (AhR [6]; 100 μM Chr-13) was 5 fold and the “antagonistic effect (in words)” value (AhR [6]; qRT-PCR) was “weak antagonist”. For the same compound, the “AhR-dependent luciferase induction, normalised to maximal TCDD response” value (AhR [7]) was 50%, the “AhR-dependent luciferase induction, normalised to maximal TCDD response” value (AhR [7]; listed as Chr 13) was “greater than 30%” and the “AhR agonist activity (in words)” value (AhR [7]) was “strong agonist”.
In the case of `COc1ccc(-c2cc3cc(Cl)ccc3oc2=O)cc1` [Chr-19, 6-Chloro-3-(4′-methoxy)phenylcoumarin], the EC50 (AhR [8]) is reported as 140 µM, the EC50 (AhR [9]) is reported as 7.7 µM and the “more potent in rat H4IIE than in human MCF-7 cells” value (AhR [9]) is reported as “approximately 20 fold”. For the same compound, the “antagonistic effect (in words)” value (AhR [3]) was “no shift of the TCDD curve to the right”, the “concentration inducing ~20% of the maximal response of 10 nM TCDD” value (AhR [4]) was 1 µM and the “AhR agonist activity (in words)” value (AhR [10]) was “induced significant levels; also recorded: weak agonist”. The “AhR antagonist activity (in words)” value (AhR [2]) was “antagonised; also recorded: antagonist”, the “concentration inducing ~20% of the maximal response of 10 nM TCDD” value (AhR [5]; human MCF-7 cells, CYP1A1 mRNA) was 10 µM and the “reduction of the potency of TCDD” value (AhR [6]; 10 μM Chr-19) was 3 fold. The “antagonistic effect (in words)” value (AhR [6]; qRT-PCR) was “weak antagonist”, the “reduction of the response to 10 nM TCDD” value (AhR [6]; qRT-PCR, 10 μM) was 10% and the “AhR agonist activity (in words)” value (AhR [7]) was “weak agonist”.
For `Clc1cc2c(cc1Cl)Oc1cc(Cl)c(Cl)cc1O2` [TCDD, 2,3,7,8-tetrachlorodibenzo-p-dioxin, reference compound], the EC50 (AhR [4]) was 0.000113 µM, the EC50 (AhR [5]) was 0.000661 µM and the “potency lower in human MCF-7 than in rat H4IIE cells” value (AhR [5]; ratio of CYP1A1 mRNA EC50s, p<0.0001) was 6 fold.
For `O=c1cc(-c2ccccc2)oc2cc(O)cc(O)c12` [chrysin], the “AhR antagonistic effect (in words)” value (AhR [11]) is listed as “no antagonistic effects” and the “AhR activity (in words)” value (AhR [12]) is listed as “partial agonist”.
For `O=c1c(O)c(-c2ccccc2)oc2cc(O)cc(O)c12` [galangin], the “AhR activity (in words)” value (AhR [13]) is given as “AhR antagonist”.
For `O=c1c(O)c(-c2ccc(O)cc2)oc2cc(O)cc(O)c12` [kaempferol], the “AhR activity (in words)” value (AhR [14]) is given as “antagonist”.
For `O=c1c(O)c(-c2ccc(O)c(O)c2)oc2cc(O)cc(O)c12` [quercetin, Quercetin], the “AhR activity (in words)” value (AhR [14]) is listed as “AhR agonist”.
